Measured values: PMC5516171 (Clinical Pharmacology in Drug Development, 2016)
Entries after “also recorded” stand apart in the source; their conditions may differ.

Key:
[1] = system: rat peritoneal mast cells; test: In vitro mast cell degranulation, rat peritoneal mast cells; assay type: cell-based
Method in brief: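 Freshly isolated rat peritoneal mast cells were resuspended in RPMI 1640 with 1% FBS. They were given increasing concentrations of the excipient peptide (up to 250 μg/mL), the siRNA drug substance (up to 1000 μg/mL), or both combined. Incubation was 37°C for 10 or 30 min. Supernatant histamine (nM ± SD) and chymase measured degranulation; LDH measured viability.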

[2] = system: human mast cell line HMC‐1; test: In vitro mast cell degranulation, human mast cell line HMC‐1; assay type: cell-based; conditions: HMC‐1 cells, 37°C, 30 minutes; up to 250 μg/mL ARC‐EX1 and ARC‐520 API
Method in brief: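 HMC‑1 human mast cells were cultured in Iscove's medium with 2% FBS. They were exposed to increasing concentrations, up to 250 μg/mL, of the excipient peptide, the siRNA drug substance, or both combined. The positive control was phorbol myristate acetate plus calcium ionophore A23187. Incubation was 37°C for 30 min. Supernatants were assayed for histamine and β‑hexosaminidase (degranulation) and for LDH (viability).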

For “ARC‐EX1: delivery excipient: masked, hepatocyte‐targeted L‐melittin‐derived peptide; masking group carboxydimethyl maleic anhydride N‐acetyl galactosamine (LIGAILKVLATGLPTLISWIKNKRKQ; CDM-NAG masking groups)”, which “Concentration at which maximum histamine release was observed” value ([1]; 10 and 30 minutes of incubation) is on record?
Its value is no less than 10000 ng/mL.

And the “Mast cell degranulation and histamine release” value ([1]; 37°C, 10 or 30 minutes, up to 250 μg/mL ARC‐EX1 or 1000 μg/mL ARC‐520 API)?
Its value is “major trigger; also recorded: induced mast cell degranulation and histamine release in a dose‐dependent manner”.

What about the “Mast cell degranulation and histamine release” value [2] of the same substance?
The value was “major trigger”.
